Data: PubChem BioAssay
Active and inactive are the calls of the source.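 Rule for the calls, unless noted: active = viability at or under a set limit in both replicates, limit being median viability minus 3 SD (cut at about 48% in these data, passing the limit was not always enough); inconclusive = at or under the limit in just one replicate; inactive = at or above the limit in both replicates.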

What was measured:
[1] = reduced viability of SK-BR-3 breast cancer cells – cell-based, 24 h, human, pilot screen (AID 572;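 active = viability at or below 10% of carrier control in both of two separate runs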;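 note: compound exposure lasted between 18 and 24 h rather than exactly 24 h; 100% = carrier-treated control wells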); conditions: SK-BR-3 viability, CellTiter-Glo luminescence, at 10 µM, stronger effect = lower value
[2] = HUVEC growth inhibition – cell-based, human, primary screen (AID 575;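 active = viability at or below 30% in both replicate assays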;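 note: 100% = median of untreated cell wells with 0.1% DMSO on each plate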); conditions: HUVEC proliferation, CellTiter-Glo luminescence, 72 h; at 10 µM; stronger effect = lower value
Method in brief: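 material = primary HUVEC, no more than 12 passages | input = 1250 cells per well | controls = vehicle and MePR control wells | measured by = CTG luminescence | times = 72 h compound incubation | format = collagen-coated 384-well format | read-out = % viability vs DMSO wells | doses = single 10 µM dose, 0.1% DMSO, from 5x medium stock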

[3] = H69AR cell proliferation blockers – human, duplicate replicates, primary screen (AID 580); conditions: H69AR lung tumor cells viability, ATP luminescence, 72 h; at 10 µM; stronger effect = lower value;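 note: 100% = mean luminescence of untreated wells and 0% = no signal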
[4] = MRP1 drug-resistance reversers in H69AR cells – cell-based, doxorubicin co-treatment, pilot screen (AID 601;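 active = viability loss from added drug above about 55%, and viability with drug at most 40%, in both replicates, limit read from the data, passing the limit was not always enough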); conditions: CellTiter-Glo, 72 h, at 10 µM; for differential viability (reversal): stronger effect = higher value
[5] = yeast transport mutant growth inhibition pilot in 384-well plates, post-Golgi transport modulator project (AID 636; in the data active = inhibition above about 31%); conditions: absorbance 615 nm, about 18 h, stronger effect = higher value
[6] = growth suppression of yeast trafficking mutant, preliminary HTS, modulators of trafficking downstream of Golgi apparatus project, 1536-format plate, OD 615 nm (AID 637; in the data active = inhibition above about 30%); conditions: yeast transport mutant growth, absorbance 615 nm, 18 h; stronger effect = higher value
[7] = H69AR cells + 2 uM doxorubicin, measured here: viability with 2 uM doxorubicin, stronger effect = lower value
[8] = H69AR cells, compound alone cytotoxicity

Structure (SMILES)	viability [1]	viability [2]	viability [3]	differential viability (reversal) ([4]; H69AR cells + 2 uM doxorubicin)	viability [4, 7] [%]	viability [4, 8] [%]	inhibition [5]	inhibition [6]
CC(=O)OC[C@H]1O[C@@H](n2ncc(=O)[nH]c2=O)[C@H](OC(C)=O)[C@@H]1OC(C)=O	103% (inactive)	84.3% (inactive)	91.3% (inactive)	3.12% (inactive)	88.2	91.3	-0.39% (inactive)	3.17% (inactive)
C/C=C(\C)c1nnc(NC(=O)OCC)s1	94% (inactive)	117% (inactive)	96.4% (inactive)	6.96% (inactive)	89.4	96.4	-2.84% (inactive)	-0.91% (inactive)
COC(=O)Cn1c(CCS(=O)(=O)c2ccc(C)cc2)nc2ccccc21	99% (inactive)	96.5% (inactive)	76.4% (inactive)	6.58% (inactive)	69.8	76.4	-0.91% (inactive)	-1.64% (inactive)
Cc1cccc(C(=O)O)c1NC(=O)c1ccc(F)cc1	109% (inactive)	107% (inactive)	104% (inactive)	3.75% (inactive)	100	104	0.27% (inactive)	-1.09% (inactive)
CC(C)OC(=O)CSc1nnc(-c2cccnc2)n1Cc1ccccc1	86% (inactive)	105% (inactive)	89.9% (inactive)	9.68% (inactive)	80.2	89.9	-5.81% (inactive)	0.18% (inactive)
CCc1cn([C@H]2C[C@H](O)[C@@H](CO)O2)c(=O)[nH]c1=O	120% (inactive)	93.2% (inactive)	85.9% (inactive)	9.33% (inactive)	76.6	85.9	-0.26% (inactive)	7.5% (inactive)
COc1cc(C)c(Br)cc1S(=O)(=O)N1CCOCC1	84% (inactive)	99.6% (inactive)	100% (inactive)	14.5% (inactive)	86	100	-5.48% (inactive)	-0.18% (inactive)
Cn1c(=O)[nH]c(=O)c2c1nc(Br)n2CCCSc1nc2ccccc2o1	89% (inactive)	36.2% (inactive)	23.8% (active)	-9.42% (inactive)	33.3	23.8	-4.13% (inactive)	-4.55% (inactive)
c1ccc(Cc2nn3c(Cn4cnc5ccccc54)nnc3s2)cc1	128% (inactive)	78.9% (inactive)	85.8% (inactive)	3.46% (inactive)	82.3	85.8	-5.34% (inactive)	-0.65% (inactive)
Cc1cc(S(=O)(=O)N2CCN(c3ncccn3)CC2)ccc1-n1cnnn1	94% (inactive)	120% (inactive)	97.1% (inactive)	3.36% (inactive)	93.7	97.1	-2.8% (inactive)	-0.73% (inactive)
COc1ccccc1NC(=O)CSc1nnc(Cn2nnc(-c3ccccc3)n2)n1-c1ccccc1	63% (inactive)	88.7% (inactive)	87.4% (inactive)	-5.36% (inactive)	92.8	87.4	-5.75% (inactive)	-1.45% (inactive)
Cc1ccc2c(c1)N(CC(=O)N1CCCCC1c1cccnc1)C(=O)CO2 (stereo unspecified)	106% (inactive)	99.8% (inactive)	95% (inactive)	-4.01% (inactive)	99	95	-2.84% (inactive)	-5.82% (inactive)
c1ccc(-c2ccc(C(c3ccccc3)n3ccnc3)cc2)cc1 (stereo unspecified)	140% (inactive)	74.3% (inactive)	63.3% (inactive)	-2.76% (inactive)	66	63.3	100% (active)	100% (active)
O=S(=O)(NC1CCCCC1NS(=O)(=O)c1ccc(F)cc1)c1ccc(F)cc1 (stereo unspecified)	106% (inactive)	91.2% (inactive)	94.1% (inactive)	-1.67% (inactive)	95.8	94.1	-4.68% (inactive)	6.07% (inactive)
CN(C)CCCN1c2ccccc2CCc2ccc(Cl)cc21	78% (inactive)	5.55% (active)	65.2% (inactive)	12% (inactive)	53.2	65.2	-0.26% (inactive)	1.17% (inactive)
CCSc1nc(O)c(C2OC(=O)c3c2ccc(OC)c3OC)c(=O)n1-c1ccccc1 (stereo unspecified)	129% (inactive)	94.5% (inactive)	96.5% (inactive)	11.4% (inactive)	85.1	96.5	-9.45% (inactive)	4.35% (inactive)
Cc1sc2ncnc(Oc3ccc(-n4ccnc4)cc3)c2c1C	88% (inactive)	102% (inactive)	87.2% (inactive)	-15.1% (inactive)	102	87.2	-8.77% (inactive)	3.27% (inactive)
